Holding throughout (assay type): functional
For assay [1], the species on record is Cavia porcellus. As to the kind of experiment: Agonist activity in guinea pig ileum preparation. The gist of the method:
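Electrically stimulated guinea pig ileum. Agonist IC50 is derived from concentration-response curves, with the number of experiments noted for each. In a separate run, tissue is depleted of functional μ receptors by preincubation with β-FNA before the agonist curve is repeated.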

For assay [2], the species on record is Mus musculus. As to the kind of experiment: Antagonist activity in mouse vas deferens preparation.
For assay [3], the system named is Mus musculus. As to the kind of experiment: Mice were intracerebroventricularly injected with 10 nmol and challenged with a 10 mg/kg subcutaneous dose of morphine sulfate; percentage of animals exhibiting analgesia was reported, after 2 hr.
Assay [4] in a line: Irreversible antagonist activity is measured from the ratio of agonist activity (IC50) to that of the control (morphine). The gist of the method:
(§1)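 Electrically stimulated guinea pig ileum or mouse vas deferens. Tissue is incubated 30 min with 200 nM compound, then washed 20 times. […] Number of experiments is noted.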

Assay [5] in a line: Irreversible antagonist activity is measured from the ratio of agonist activity (IC50) to that of the control (ethylketazocine). In outline: as §1
In assay [6] the test system is Mus musculus. Description: Analgesic activity by tail-flick procedure, after intracerebroventricular administration in mice. Compound is inactive at 10 nmol/mouse.
The test system of assay [7] is Mus musculus. As to the kind of experiment: Mice were intracerebroventricularly injected with 10 nmol and challenged with a 10 mg/kg subcutaneous dose of morphine sulfate; percentage of animals exhibiting analgesia was reported, after 24 hr.
For assay [8], the system named is Mus musculus. As to the kind of experiment: Mice were intracerebroventricularly injected with 10 nmol and challenged with a 10 mg/kg subcutaneous dose of morphine sulfate; percentage of animals exhibiting analgesia was reported, after 0.5 hr.
Assay [9] has as its system Mus musculus. Description: analgesic activity by tail-flick procedure, after intracerebroventricular administration in mice; Compound is inactive at 10 nmol/mouse.
Assay [10] has as its system Mus musculus. Description: Analgesic activity, 30 min after subcutaneous administration of the compound, in mice.

We go through five molecules from ChEMBL document CHEMBL1122623, “Activities of morphinone and N-(cyclopropylmethyl)normorphinone at opioid receptors” (J Med Chem, 1984).

Values joined by “and” are separate entries in the source; they are usually repeats but may differ in a detail not shown here. Identical values can stand only once. Active and inactive are the calls of the source. No cut-off for these calls is given here.

One may read the IC50 as the point on the concentration scale where inhibition reaches its midpoint. The low end stands for inhibition by little substance, the high end for a need for much substance.

For `CN1CCC23c4c5ccc(O)c4O[C@H]2C(=O)C=CC3C1C5` (some centres not stated), the figures for the IC50 in assay [1] and in [2] were 108 nM and 47 nM, respectively. In addition, the figures for the Dose in [3] and in assay [7] were 80% and 67%, respectively. Besides, the Ratio was 0.67 and 0.68 in [4]; 0.92 in [5]. The molecule also came in with an ED50 in assay [6] of 11.1 nM mouse-1.
Take `O=C1C=CC2C3Cc4ccc(O)c5c4C2(CCN3CC2CC2)[C@H]1O5` (some centres not stated): the IC50 in assay [1] and in assay [2] was 300 nM throughout. For the same molecule, the Dose came to 60% in assay [3], 10% in assay [8] and 67% in assay [7]. Besides, the Ratio in assay [5] was determined as 0.82. Also, the ED50 result in assay [9] was “inactive”.
In assay [10], `CN1CC[C@]23c4c5ccc(O)c4O[C@H]2[C@@H](O)C=C[C@H]3[C@H]1C5` [MORPHINE] showed an ED50 of 2.8 nM mouse-1.
`CC(C)C[C@@H](NC(=O)[C@H](Cc1ccccc1)NC(=O)CNC(=O)[C@@H](C)NC(=O)[C@@H](N)Cc1ccc(O)cc1)C(=O)O` [DADLE] returned an IC50 in assay [2] of 0.22 nM.
With `CCOc1ccc2c(c1)C1(C)CCN(CC3CC3)C(C2=O)C1C` (configuration not stated) [ETHYLKETAZOCINE], the IC50 in assay [1] is 1.6 nM.
